The values below come from ChEMBL document CHEMBL1126922, “Synthesis of 2,4-disubstituted thiazoles and selenazoles as potential antitumor and antifilarial agents: 1. Methyl 4-(isothiocyanatomethyl)thiazole-2-carbamates, -selenazole-2- carbamates, and related derivatives” (J Med Chem, 1993).

Each structure is given as a SMILES string.

Assay [1] has as its system L1210. Kind of assay: In vitro inhibitory concentration of compound against leukemia L1210 cells. The format is functional, cell-based. As to conditions: Mus musculus; call rule not given here. The method in brief: (§1)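 L1210 murine leukemia cells kept in static suspension culture at 38 °C in Fischer's medium with 10% heat-inactivated horse serum. Growth measured over 3 days with the compound present continuously at various concentrations. Growth rate = control doubling time / treated doubling time, using the final rate if growth slowed. IC50 = concentration that cuts growth rate to 50% of control.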

Assay [2] has as its system L1210. Kind of assay: Effect on DNA synthesis in L1210 measured by inhibition of incorporation of [3H]dThd into acid insoluble material after 0 hours expressed as percent of control. The format is functional, Mus musculus. On the set-up: scale not given: the % may be the effect or the level left. The method in brief: (§2)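 L1210 cells given 100 μM compound together with [methyl-3H]dThd (20 Ci/mmol, 1 μCi/mL) or [5-3H]Urd (28.5 Ci/mmol, 1 μCi/mL). Label pulse lasted 1 h, started either at compound addition (0 h) or 6 h later. 3H in the acid-insoluble fraction was counted by liquid scintillation. Values are % of control, mean of two determinations in separate experiments, with range.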

Assay [3] has as its system L1210. Kind of assay: Effect on DNA synthesis in L1210 measured by inhibition of incorporation of [3H]dThd into acid insoluble material after 6 hours expressed as percent of control. The format is functional, Mus musculus. Details: scale not given: the % may be the effect or the level left. The method in brief:
as §2

For assay [4], the system named is L1210. Kind of assay: Effect on RNA synthesis in L1210 measured by inhibition of incorporation of [3H]uridine into acid insoluble material after 6 hours expressed as percent of control. The format is functional, Mus musculus. Details: scale not given: the % may be the effect or the level left. The method in brief:
as §2

Assay [5] relates to L1210. In words: Effect on protein synthesis in L1210 measured by inhibition of incorporation of [3H]leucine into acid insoluble material after 0 hours expressed as percent of control. The format is functional, Mus musculus. Details: scale not given: the % may be the effect or the level left. The method in brief: (§3)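 100 μM compound and L-[3,4,5-3H]leucine (143 Ci/mmol, 1 μCi/mL) were added together to L1210 cells ((1-1.5) × 10^5 cells/mL) for a 1 h pulse, started at 0 h or 6 h after compound. Duplicate samples were chilled in ice-cold Puck's Saline G, washed, and precipitated with BSA plus 8% perchloric acid on ice for 30 min. The pellet was hydrolysed in 1 N NaOH at 37 °C and counted; results are % of control.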

Assay [6] has as its system L1210. Kind of assay: Effect on protein synthesis in L1210 measured by inhibition of incorporation of [3H]leucine into acid insoluble material after 6 hours expressed as percent of control. The format is functional, Mus musculus. On the set-up: scale not given: the % may be the effect or the level left. The method in brief: as §3
Assay [7] deals with L1210. In words: Growth rate measured as ratio of population doubling time of control cells to that of treated L1210 cells at 100 uM. The format is functional, Mus musculus. The method in brief: (§4)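 L1210 cells were grown in static suspension at 38 °C in Fischer's medium with 10% heat-inactivated horse serum, with test compound present continuously for 3 days. Growth rate is the treated/control slope of semilog cell number versus time, calculated as control doubling time ÷ treated doubling time. If growth slowed during the run, the final rate at day 3 was used.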

The subject of assay [8] is L1210. Kind of assay: Effect on RNA synthesis in L1210 measured by inhibition of incorporation of [3H]uridine into acid insoluble material after 0 hours expressed as percent of control. The format is functional, Mus musculus. Details: scale not given: the % may be the effect or the level left. The method in brief:
as §2

Assay [9] has as its system L1210. In words: Growth rate in leukemia L1210 cells at 100 uM. The format is functional, Mus musculus. The method in brief: as §4
The subject of assay [10] is L1210. Kind of assay: In vitro inhibitory concentration of compound against leukemia L1210 cells; No significant inhibition. The format is functional, cell-based, Mus musculus. The method in brief:
as §1

For assay [11], the system named is L1210. In words: Growth rate measured as ratio of population doubling time of control cells to that of treated L1210 cells at 10 uM.

Regarding `COC(=O)Nc1nc(CN=C=S)cs1`, it took 3.2 µM to reach half-maximal inhibition in [1] (IC50). In addition, the Effect came to 88% in [2]; 56% in [3]; 67% in assay [4]; 58% in assay [5]; 48% in [6]; 74% in assay [8]. For the same molecule, the GR in assay [7] was 0%.

For `CCOC(=O)Cc1csc(NC(=O)OC)n1`, in assay [7], the GR was found to be 104%.

In the case of `COC(=O)Nc1nc(CCCl)cs1`, in assay [7], the GR came to 92%.

In turn, `COC(=O)Nc1nc(CN=C=S)c[se]1` registered an IC50 in [1] of 22 µM. For the same molecule, the GR in [7] was 31%.

Molecule `COC(=O)Nc1nc(CCN=C=S)cs1` displayed an IC50 in assay [1] of 26 µM. For the same molecule, in assay [7], the GR was 0%.

On to `COC(=O)Nc1nc(CCO)cs1`, for which the GR control in assay [9] amounted to 102%.

With `COC(=O)Nc1nc(CCl)cs1`, the IC50 entry in assay [10] was “Not Active”. Further, the GR in [7] came to 96%.

Turning to `COC(=O)Nc1nc(CCI)cs1`, the GR in [11] amounted to 92%.

With `COC(=O)Nc1nc(CN=C=[Se])cs1`, the midpoint of inhibition in assay [1], the IC50, lay at 7.6 µM. In [7], the GR was found to be 0%.

With `COC(=O)Nc1nc(CCl)c[se]1`, the GR in [7] worked out at 103%.
